From BindingDB's records for doi:10.1021/jm049559q (Tibotec, 2005)

Target: Integrase (Human immunodeficiency virus 1, UniProt Q7ZJM1)
Test: Log of inhibitory concentration against human immunodeficiency virus type 1 integrase
Procedure, shortened: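 Strand transfer ELISA using recombinant His-tagged HIV-1 integrase expressed in E. coli BL21(DE3). 20 nM biotinylated processed viral DNA substrate is preincubated with 300 nM integrase for 5 min at 37 °C. Serial compound dilutions and 50 nM target DNA are then added in 20 mM Hepes pH 7.5, 25 mM NaCl, 5 mM MnCl2, 2 mM DTT, 50 µg/mL BSA and incubated 2 h at 37 °C. Products are captured on streptavidin plates, detected with anti-FITC peroxidase antibody and read by chemiluminescence.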

Integrase, sequence (Q7ZJM1 whole entry): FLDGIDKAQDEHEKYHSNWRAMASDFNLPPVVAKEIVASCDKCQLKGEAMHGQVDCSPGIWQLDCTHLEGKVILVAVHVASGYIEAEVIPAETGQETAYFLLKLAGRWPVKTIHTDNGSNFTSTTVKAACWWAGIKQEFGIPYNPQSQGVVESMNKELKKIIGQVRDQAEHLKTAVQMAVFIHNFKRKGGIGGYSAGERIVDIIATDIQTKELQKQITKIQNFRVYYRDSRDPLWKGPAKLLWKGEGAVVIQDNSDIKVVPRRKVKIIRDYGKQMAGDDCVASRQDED

| Compound | IC50 |
| --- | --- |
| COc1ccc(Cn2c(=O)c3c(=O)c4[nH]cc[nH]c4c(=O)c3c2=O)cc1 | 562 nM |
| O=c1c2[nH]cc[nH]c2c(=O)c2c(=O)n(Cc3ccc(Cl)cc3)c(=O)c12 | 417 nM |
| COc1cccc(Cn2c(=O)c3c(=O)c4[nH]cc[nH]c4c(=O)c3c2=O)c1OC | 427 nM |
| COc1ccc(Cn2c(=O)c3c(=O)c4[nH]cc[nH]c4c(=O)c3c2=O)c(OC)c1 | 427 nM |
| O=c1c2[nH]cc[nH]c2c(=O)c2c(=O)n(CCc3ccccc3)c(=O)c12 | 2040 nM |
| O=c1c2[nH]cc[nH]c2c(=O)c2c(=O)n(Cc3ccc(F)cc3)c(=O)c12 | 417 nM |
| O=c1c2[nH]cc[nH]c2c(=O)c2c(=O)n(Cc3cccc(F)c3)c(=O)c12 | 562 nM |
| O=c1c2[nH]cc[nH]c2c(=O)c2c(=O)n(CCc3ccc4c(c3)OCO4)c(=O)c12 | 1410 nM |
| O=c1c2[nH]cc[nH]c2c(=O)c2c(=O)n(Cc3ccc(OC(F)(F)F)cc3)c(=O)c12 | 2040 nM |
| O=c1c2[nH]cc[nH]c2c(=O)c2c(=O)n(Cc3cccc(C(F)(F)F)c3)c(=O)c12 | 427 nM |
| O=c1c2[nH]cc[nH]c2c(=O)c2c(=O)n(Cc3ccc4c(c3)OCO4)c(=O)c12 | 562 nM |
